Compound activity deposited in PubChem by several laboratories.
CTSL1 counter: blocks F. hepatica cathepsin L1 in PFM18AAP counter-screen | recombinant F. hepatica cathepsin L1, Z-Leu-Arg-MCA fluorescence | inhibition, % at 5.96 µM | 0.49% of 300,000 active;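 active means inhibition above the mean of all tested compounds plus 3 SD, set per screening campaign, cut at about 17% in these data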;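 further: 0% = plate median of test compound wells and 100% = 1 µM Z-Phe-Ala-diazomethylketone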
TDP2 inh: TDP2 (human) inhibition, absorbance primary screen | O95551 | recombinant TDP2, T5PNP hydrolysis, p-nitrophenol absorbance 415 nm | inhibition, % at 12.8 µM | 0.34% of 370,000 active;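 active means inhibition above the mean of all tested compounds plus 3 SD, set per campaign, cut at about 25% in these data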;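 further: 0% = DMSO with enzyme and 100% = buffer with substrate but no TDP2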
Target sequence (O95551 whole entry, looked up): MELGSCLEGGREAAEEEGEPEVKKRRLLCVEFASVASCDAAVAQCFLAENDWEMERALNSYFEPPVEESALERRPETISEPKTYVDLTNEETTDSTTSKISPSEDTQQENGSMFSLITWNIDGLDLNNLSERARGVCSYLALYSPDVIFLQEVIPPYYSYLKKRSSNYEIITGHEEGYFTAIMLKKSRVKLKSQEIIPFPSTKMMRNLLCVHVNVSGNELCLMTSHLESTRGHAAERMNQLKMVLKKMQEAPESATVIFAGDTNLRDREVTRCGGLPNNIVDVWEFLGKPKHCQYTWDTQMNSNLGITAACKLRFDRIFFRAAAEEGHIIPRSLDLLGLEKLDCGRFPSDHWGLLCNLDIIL
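Incubation: 2 h at 37 °C; Test system: recombinant human TDP2; Quantity: enzyme 120 nM; Read-out basis: percent inhibition; Medium: 50 mM Tris-HCl pH 7.5 with Mg2+, KCl, DTT, BSA; Repeats: single replicate; Compound: 12.8 µM single point, 1% DMSO; Signal: epi absorbance; Reagent: 5 mM T5PNP chromogenic substrate; Benchmarks: no-enzyme high, DMSO-plus-enzyme low.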
NSD2 HMT inh: NSD2 (human) methyltransferase inhibition. 0.54% of 310,000 active. NSD2 peptide methylation, AlphaScreen, 120 min. inhibition, % at 12.5 µM; in the data active means inhibition above about 50%
SUMO HTRF inh: SUMOylation inhibition; P63279; HTRF SUMOylation assay, SAE1/SAE2 + UBC9, in vitro; inhibition, % at 35 µM; 0.36% of 290,000 active; AID 2006; in the data active means inhibition above about 50%, passing the limit was not always enough
Target sequence (P63279 whole entry, looked up): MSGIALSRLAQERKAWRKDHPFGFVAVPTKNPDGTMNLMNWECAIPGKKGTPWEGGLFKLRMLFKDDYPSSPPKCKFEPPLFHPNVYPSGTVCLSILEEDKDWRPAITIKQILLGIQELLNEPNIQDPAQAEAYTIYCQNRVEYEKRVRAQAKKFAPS
* = called active by the depositor; . = not tested or not shown; + = active, no number. A selection: hits, their analogues and other compounds. The true share with any hit is near 1.2%.

SMILES	CTSL1 counter	TDP2 inh	NSD2 HMT inh	SUMO HTRF inh
Cc1ccc(F)c(S(=O)(=O)NC(=O)C2(C)CCN2C(=O)C2(c3ccc(Cl)cc3)CCC2)c1 (configuration not stated)	.	6	0	.
CS(=O)(=O)NCCSCc1ccccc1	19*	-9	-2	-23
NC(=S)N/N=C/c1ccc(-c2ccc([N+](=O)[O-])cc2)o1	22*	-11	0	19
O=C(O)c1ccccc1CC(CCc1ccccc1)C(=O)O (configuration not stated)	.	5	47	.
C#CC(=O)N(c1cc(OC)ccc1OC)C(C(=O)NC1CCCC1)c1cccs1 (configuration not stated)	34*	.	.	-5
O=C(Nc1cccc(S(=O)(=O)NC2=NCCC2)c1)c1cc(-c2ccco2)nc2ccccc12	2	-1	21	86*
COCCn1c(=S)[nH]c2sc3c(c2c1=O)CCC(C)C3 (configuration not stated)	4	3	6	-13
O=C(O)c1cccc(N2C(=O)/C(=C/c3ccc(SCc4ccc(Cl)cc4)o3)SC2=S)c1	.	17	112*	.
CCCCCCn1c(Br)nc2c1c(=O)n(C)c(=O)n2C	35*	-1	-2	11
Cc1ccc2c(c1)C(O)(CC(=O)/C=C/C=C/c1ccccc1)C(=O)N2 (configuration not stated)	21*	-5	5	6
CC1=NN(c2ccc(Cl)c(C(=O)O)c2)C(=O)/C1=C\c1ccc(-c2ccc(C(=O)O)cc2)o1	.	-7	8	82*
COc1cccc(N2[C@@H](CC(C)=O)c3cc(C(F)(F)F)ccc3S2(=O)=O)c1	-3	-6	.	.
CCOC(=O)/C(=C/c1ccco1)NC(=O)c1ccc(Br)o1	5	13	0	10
CN(Cc1ccccc1)CC(O)COc1ccc(CNCc2nccn2C)cc1 (configuration not stated)	18*	-6	2	-2
O=C(NCc1ccccc1)/C(=C/c1ccco1)NC(=O)c1ccco1	28*	-8	-1	0
Cc1ccc(S(=O)(=O)N(C(=O)c2ccco2)c2cc3sc(=O)oc3c3ccccc23)cc1	1	-3	16	56*
COc1ccccc1N=Cc1nc(-c2ccccc2)oc1OC(C)=O	17*	-3	-1	2
Cc1ccc(S(=O)(=O)/C(=C/Cl)NC(=O)c2ccccc2)cc1	97*	-17	0	8
Cc1cccc(N=C2NC(=O)/C(=C/C=C/c3ccco3)S2)c1C	3	14	14	58*
CC1=NN(c2ccc(C)cc2C)C(=O)C1C(c1cccc(O)c1)C1C(=O)N(c2ccc(C)cc2C)N=C1C (configuration not stated)	2	71*	.	79
Cc1ccccc1C(=O)N(C)Cc1ccccc1	17*	-2	12	14
O=C(COC(=O)CNC(=O)c1ccccc1Cl)Nc1ncc(C(F)(F)F)cc1Cl	21*	7	0	-2
O=C(COC(=O)c1ccc(F)cc1F)Nc1ccc2c(c1)OCO2	.	-5	5	.
COc1ccc(NC(=O)C(c2ccncc2)n2c(=O)c(-c3ccco3)nc3ccccc32)cc1 (configuration not stated)	.	-5	.	.
Cc1ccc(S(=O)(=O)N2CCC(C(=O)NCCN3CCOCC3)CC2)cc1C	3	7	4	3
SMILES	CTSL1 counter	TDP2 inh	NSD2 HMT inh	SUMO HTRF inh
COc1c(C)oc2cc(O)ccc2c1=O	1	0	0	50*
COc1ccc(/C=N/Nc2nncc3ccccc23)cc1	52*	4	.	15
O=C(O)CCc1ccc(S(=O)(=O)Nc2cc(C(F)(F)F)ccc2N2CCCC2)cc1	.	5	2	.
CCCCCCCCN1C(=O)[C@@H](CC(=O)N2CCCCC2)C[C@@]2(C(=O)OC)C1=C[C@H](C1CCCC1)O[C@@H]2C	.	8	1	.
CC(C)OC(=O)CN1C(=O)S/C(=C/c2ccc(N3CCCCC3)o2)C1=O	17*	-10	.	12
CCN(CC)CCN(C(=O)CCS(=O)(=O)c1ccccc1)c1nc2c(C)cc(C)cc2s1	40*	-3	-1	6
Cc1c(C)n(CC(O)CN2CCCCC2)c2ccccc12 (configuration not stated)	4	-3	21	-14
CCN(CC)S(=O)(=O)c1cc(NC(=O)Cn2ncc(Cl)c(Cl)c2=O)ccc1C	0	4	6	66*
COc1ccc2cc(C3CC=C(CO)CN3S(=O)(=O)c3ccccc3[N+](=O)[O-])n(C(=O)OC(C)(C)C)c2c1 (configuration not stated)	.	11	-2	.
Cc1ccc(C(C(=O)NCC2CCCO2)N(C(=O)c2snc(C(N)=O)c2N)c2ccc(F)cc2)o1 (configuration not stated)	3	1	23	2
COc1cc(OC)c2ccc(=O)oc2c1C(CC(=O)N1CCCC1)c1ccc2c(c1)OCO2 (configuration not stated)	2	3	.	14
Fc1ccc(-c2ccnc3nc(N4CCOCC4)nn23)cc1	-4	6	13	52*
Cc1cc(O)c(C=O)c2c1C(=O)Oc1c(CO)c(O)c3c(c1O2)C(O)OC3=O (configuration not stated)	2	.	.	96*
Cc1ccc(C(=O)C2=C(O)C(=O)N(Cc3ccco3)C2c2cccc(Br)c2)o1 (configuration not stated)	18*	-10	4	3
COc1ccc(C(=O)c2[nH]c(N)c(C(=O)c3c[nH]c4ccccc34)c2-c2ccc(OC)cc2)cc1	.	-9	.	.
COC(=O)[C@H](CC(C)C)NC(=O)CC[C@H]1O[C@@H](n2ccc(=O)[nH]c2=O)[C@H](O)[C@@H]1O	.	-8	.	.
CCCn1nc([N+](=O)[O-])c(C(C#N)c2nc3ccccc3s2)c(Cl)c1=O (configuration not stated)	3	4	52*	21
CCCCNC(=O)c1ccc(Cn2c(=S)[nH]c3c([nH]c4ccc(OC)cc43)c2=O)cc1	0	-4	-1	53*
Cc1oc2c(c(C)cc3oc(=O)c(CC(=O)N[C@H](C(=O)O)C(C)C)c(C)c32)c1C	.	-8	-1	51*
O=C(CNC(=O)c1ccco1)OCN1C(=O)c2ccccc2C1=O	28*	-9	0	-8
CC(=O)c1c(C)[nH]c(C(=O)N2CCN(c3ccccn3)CC2)c1C	-1	-1	3	-2
CCN(C(=O)CN1C(=O)NC2(CCCC2)C1=O)c1nc2c(C)cccc2s1	.	-13	-1	.
COc1ccc(C2=C(C=O)Cc3ccccc3O2)cc1	1	-12	-1	.
Cc1ccc(S(=O)(=O)N2CCN(c3nc(CN4CCOCC4)nc4sc(C)c(C)c34)CC2)c(C)c1	.	.	8	.
O=C(CCl)NCc1cc(-c2ccc(Cl)cc2)no1	35*	-9	1	4
COC(=O)C1=C(C)N(Cc2ccc(C(F)(F)F)cc2)C(=NCc2ccccc2C(F)(F)F)NC1c1ccccc1C(F)(F)F (configuration not stated)	.	3	.	.
CCOC(=O)c1c(C)[nH]c(C(=O)CN2CCN(CC)CC2)c1C	-2	10	.	18
Cc1cc(C)c(C(=O)c2ccccc2C(=O)O)c(C)c1	.	.	2	.
